Consider 30 molecules from ChEMBL document CHEMBL1795330, “Dual IGF-1R/SRC inhibitors based on a N'-aroyl-2-(1H-indol-3-yl)-2-oxoacetohydrazide structure” (Eur J Med Chem, 2011).

In test [1] the target is Insulin-like growth factor 1 receptor (Homo sapiens, UniProt P08069). As to the kind of experiment: Inhibition of IGF-1R assessed as incorporation of p33 using [gammaP33]-ATP by microplate scintillation counting. In short, it runs like this: (§1)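 Compound added in 10% DMSO. Incubated 80 min at 30 °C, stopped with 2% phosphoric acid, washed with 0.9% NaCl, 33P incorporation counted by scintillation. Activity normalised to no-enzyme and no-inhibitor controls; plates repeated if Z′ < 0.4.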
Chain of Insulin-like growth factor 1 receptor (P08069 31-736 limits assumed): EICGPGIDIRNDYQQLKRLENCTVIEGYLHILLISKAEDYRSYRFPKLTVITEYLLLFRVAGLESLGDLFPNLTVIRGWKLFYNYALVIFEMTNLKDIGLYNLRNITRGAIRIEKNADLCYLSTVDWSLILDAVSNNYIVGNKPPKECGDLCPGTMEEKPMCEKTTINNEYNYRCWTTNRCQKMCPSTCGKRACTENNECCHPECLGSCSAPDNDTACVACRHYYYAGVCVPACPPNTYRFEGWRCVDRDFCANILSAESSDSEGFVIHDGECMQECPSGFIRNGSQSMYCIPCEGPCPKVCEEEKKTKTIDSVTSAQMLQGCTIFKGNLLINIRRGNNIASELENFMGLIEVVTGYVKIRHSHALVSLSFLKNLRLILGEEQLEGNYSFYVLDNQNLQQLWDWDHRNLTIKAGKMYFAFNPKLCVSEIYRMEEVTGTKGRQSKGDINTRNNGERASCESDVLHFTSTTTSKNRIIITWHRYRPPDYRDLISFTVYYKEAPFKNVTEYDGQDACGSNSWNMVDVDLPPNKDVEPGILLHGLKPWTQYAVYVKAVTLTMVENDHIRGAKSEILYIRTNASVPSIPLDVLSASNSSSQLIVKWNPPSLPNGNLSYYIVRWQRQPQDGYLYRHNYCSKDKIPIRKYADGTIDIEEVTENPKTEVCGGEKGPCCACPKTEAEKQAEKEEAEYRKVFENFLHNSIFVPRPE
Chain of Insulin-like growth factor 1 receptor (P08069 741-1367 limits assumed): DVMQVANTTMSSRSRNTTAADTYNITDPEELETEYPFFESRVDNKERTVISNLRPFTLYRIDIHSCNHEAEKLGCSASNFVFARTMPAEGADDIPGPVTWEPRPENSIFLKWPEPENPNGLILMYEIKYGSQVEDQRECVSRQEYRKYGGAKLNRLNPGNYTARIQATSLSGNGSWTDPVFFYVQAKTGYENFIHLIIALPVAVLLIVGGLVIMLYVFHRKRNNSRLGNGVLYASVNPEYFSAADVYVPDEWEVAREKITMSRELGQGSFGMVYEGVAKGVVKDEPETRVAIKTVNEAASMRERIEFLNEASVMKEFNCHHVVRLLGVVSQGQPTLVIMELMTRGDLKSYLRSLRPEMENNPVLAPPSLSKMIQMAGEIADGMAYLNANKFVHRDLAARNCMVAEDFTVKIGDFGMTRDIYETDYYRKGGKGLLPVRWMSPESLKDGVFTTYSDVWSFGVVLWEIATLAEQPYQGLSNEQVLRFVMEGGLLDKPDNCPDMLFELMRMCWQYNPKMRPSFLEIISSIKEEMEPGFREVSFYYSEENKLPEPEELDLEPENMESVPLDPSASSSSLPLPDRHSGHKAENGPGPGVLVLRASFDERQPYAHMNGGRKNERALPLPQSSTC

For test [2], the target named is Hepatocyte growth factor receptor (Homo sapiens, UniProt P08581). As to the kind of experiment: Inhibition of c-MET assessed as incorporation of p33 using [gammaP33]-ATP by microplate scintillation counting. In a few lines:
as §1

Test [3] addresses Proto-oncogene tyrosine-protein kinase Src (Homo sapiens, UniProt P12931). As to the kind of experiment: Inhibition of SRC assessed as incorporation of p33 using [gammaP33]-ATP by microplate scintillation counting. In short, it runs like this:
as §1

Test [4] has as its system NCI-H522. The test is described as follows: Antiproliferative activity against human NCI-H522 at 10 uM after 48 hrs by sulforhodamine B assay relative to control. The format is functional. To be noted: NCI-H522, 48 h. In a few lines:
(§2)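 NCI cell-line screen: cells plated at 5000–40,000/well in medium with 5% foetal bovine serum and 2 mM L-glutamine, preincubated 24 h at 37 °C, 5% CO2. Time-zero plates fixed with TCA at drug addition. Compound from DMSO stock added; 48 h exposure. Cells fixed in situ with cold TCA, stained with 0.4% sulforhodamine B in 1% acetic acid, absorbance 515 nm; growth expressed relative to untreated controls (100%).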
A general note: The SRB assay estimates cell density from bound dye.

Test [5] has as its system A549. As to the kind of experiment: Antiproliferative activity against human A549 cells at 10 uM after 48 hrs by sulforhodamine B assay relative to control. It counts as functional. To be noted: A549, 48 h. In short, it runs like this: as §2
Test [6] deals with OVCAR-8. As to the kind of experiment: Antiproliferative activity against human OVCAR8 at 10 uM after 48 hrs by sulforhodamine B assay relative to control. It counts as functional. As to conditions: OVCAR-8, 48 h. In short, it runs like this:
as §2

Chain of Hepatocyte growth factor receptor (P08581 whole entry): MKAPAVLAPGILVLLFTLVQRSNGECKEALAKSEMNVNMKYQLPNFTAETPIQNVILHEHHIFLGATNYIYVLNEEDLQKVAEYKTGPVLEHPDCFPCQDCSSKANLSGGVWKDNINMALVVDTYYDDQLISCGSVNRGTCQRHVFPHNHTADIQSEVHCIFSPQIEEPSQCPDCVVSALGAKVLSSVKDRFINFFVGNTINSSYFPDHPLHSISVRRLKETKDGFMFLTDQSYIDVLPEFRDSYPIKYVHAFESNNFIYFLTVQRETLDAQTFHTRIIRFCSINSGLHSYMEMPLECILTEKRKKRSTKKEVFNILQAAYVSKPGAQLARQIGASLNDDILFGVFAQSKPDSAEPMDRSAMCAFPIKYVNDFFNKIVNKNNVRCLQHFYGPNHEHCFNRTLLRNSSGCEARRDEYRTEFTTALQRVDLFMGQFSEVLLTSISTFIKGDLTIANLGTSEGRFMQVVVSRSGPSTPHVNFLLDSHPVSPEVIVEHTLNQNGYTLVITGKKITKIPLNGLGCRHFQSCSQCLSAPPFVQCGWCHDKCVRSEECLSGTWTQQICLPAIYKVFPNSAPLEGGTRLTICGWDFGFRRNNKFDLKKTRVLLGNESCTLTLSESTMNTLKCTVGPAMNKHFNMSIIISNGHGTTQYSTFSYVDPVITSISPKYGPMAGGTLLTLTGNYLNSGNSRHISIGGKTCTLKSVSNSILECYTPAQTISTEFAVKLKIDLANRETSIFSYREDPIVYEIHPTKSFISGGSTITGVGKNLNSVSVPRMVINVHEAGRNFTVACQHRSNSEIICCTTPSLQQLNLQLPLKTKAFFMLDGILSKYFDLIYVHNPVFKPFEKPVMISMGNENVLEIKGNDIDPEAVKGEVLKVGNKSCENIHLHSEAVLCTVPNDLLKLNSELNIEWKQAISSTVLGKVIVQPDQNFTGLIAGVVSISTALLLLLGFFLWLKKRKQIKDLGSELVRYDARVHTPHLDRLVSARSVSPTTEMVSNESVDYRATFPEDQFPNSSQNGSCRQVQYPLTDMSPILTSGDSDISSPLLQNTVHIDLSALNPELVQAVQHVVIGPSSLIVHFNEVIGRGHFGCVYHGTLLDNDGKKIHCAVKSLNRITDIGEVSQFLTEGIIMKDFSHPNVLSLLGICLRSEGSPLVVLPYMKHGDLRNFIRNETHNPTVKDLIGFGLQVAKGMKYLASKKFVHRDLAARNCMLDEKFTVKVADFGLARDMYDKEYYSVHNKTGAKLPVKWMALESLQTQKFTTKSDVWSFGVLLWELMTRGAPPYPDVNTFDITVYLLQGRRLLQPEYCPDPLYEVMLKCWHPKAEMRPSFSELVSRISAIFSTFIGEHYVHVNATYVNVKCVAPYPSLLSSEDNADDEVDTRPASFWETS
Chain of Proto-oncogene tyrosine-protein kinase Src (P12931 2-536 limits assumed): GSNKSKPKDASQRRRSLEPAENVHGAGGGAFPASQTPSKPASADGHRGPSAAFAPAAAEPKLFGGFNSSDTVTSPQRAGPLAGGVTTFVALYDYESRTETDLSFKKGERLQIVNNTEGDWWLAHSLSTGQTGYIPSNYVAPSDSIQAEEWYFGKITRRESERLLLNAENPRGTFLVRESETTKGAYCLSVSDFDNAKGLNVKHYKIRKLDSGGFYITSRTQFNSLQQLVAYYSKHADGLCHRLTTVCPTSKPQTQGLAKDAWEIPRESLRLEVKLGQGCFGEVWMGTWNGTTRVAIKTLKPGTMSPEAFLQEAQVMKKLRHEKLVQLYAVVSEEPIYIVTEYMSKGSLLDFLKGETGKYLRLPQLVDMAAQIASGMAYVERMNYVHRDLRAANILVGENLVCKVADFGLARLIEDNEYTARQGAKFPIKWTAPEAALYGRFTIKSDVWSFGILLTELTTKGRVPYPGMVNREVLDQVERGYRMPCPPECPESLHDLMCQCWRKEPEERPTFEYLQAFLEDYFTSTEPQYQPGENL

In general, IC50 refers to the point on the concentration scale where inhibition reaches its midpoint. As to `O=C(NNc1ccc(Cl)cc1)C(=O)c1c[nH]c2ccccc12`, the IC50 in test [1] and in test [2] was > 100 µM throughout.
Turning to `O=C(NNC(=O)c1ccc([N+](=O)[O-])cc1)C(=O)c1c[nH]c2ccccc12`, the IC50 was > 100 µM in test [1] and 69 µM in test [2].
Take `O=C(NNc1ccc(Br)cc1)C(=O)c1c[nH]c2ccccc12`: the concentration for half-maximal inhibition (IC50) in test [1] and in test [2] was > 100 µM each time.
As to `O=C(NNc1ccc(I)cc1)C(=O)c1c[nH]c2ccccc12`, the 50% inhibitory concentration (IC50) in test [1] and in test [2] was > 100 µM throughout.
Regarding `Cc1ccc(CCNC(=O)C(=O)c2c[nH]c3ccccc23)cc1`, the IC50 in test [1] is 52 µM; in test [2], > 100 µM.
For `O=C(NCCc1cccc(Cl)c1)C(=O)c1c[nH]c2ccccc12`, the IC50 in test [1] and in test [2] was > 100 µM each time.
As for `O=C(NNC(=O)c1ccccc1)C(=O)c1c[nH]c2ccccc12`, the IC50 in test [1] and in test [2] was > 100 µM in each case.
For `Cc1ccc(C(=O)NNC(=O)C(=O)c2c[nH]c3ccccc23)cc1`, the IC50 in test [1] turned out to be 82 µM; in test [2], 95 µM.
For `COc1ccc(C(=O)NNC(=O)C(=O)c2c[nH]c3ccccc23)cc1`, in that order: 54 µM and 96 µM.
`CC(C)(C)c1ccc(C(=O)NNC(=O)C(=O)c2c[nH]c3ccccc23)cc1`: the IC50 in test [1] is 4.4 µM; in test [3], 5900 nM; in test [2] it was 36 µM.
For `O=C(NNC(=O)c1ccc(C(F)(F)F)cc1)C(=O)c1c[nH]c2ccccc12` the same measures were 4.1 µM, 1300 nM and 49 µM.
Take `O=C(NNC(=O)c1ccc(Cl)cc1)C(=O)c1c[nH]c2ccccc12`: the values for the IC50 in test [1] and in test [2] were 16 µM and 48 µM, respectively.
As for `O=C(NNC(=O)c1ccc(I)cc1)C(=O)c1c[nH]c2ccccc12`, the IC50 is 4 µM in test [1], 4500 nM in test [3] and 14 µM in test [2].
For `O=C(NNC(=O)c1ccccc1F)C(=O)c1c[nH]c2ccccc12` the same measures were 91 µM, 96000 nM and 91 µM.
For `Cc1ccc(C)n1-c1ccc(C(=O)NNC(=O)C(=O)c2c[nH]c3ccccc23)cc1`, in that order: 4.9 µM, 3600 nM and 16 µM.
For `Cc1nc(-c2ccc(C(=O)NNC(=O)C(=O)c3c[nH]c4ccccc34)cc2)no1`, in that order: 12 µM, 22000 nM and 95 µM.
As to `Cc1cncc(Oc2ccc(C(=O)NNC(=O)C(=O)c3c[nH]c4ccccc34)cc2)n1`, the IC50 in test [1] is 31 µM; in test [3] it was 40000 nM; in test [2] it was > 100 µM.
For `O=C(NNC(=O)c1ccc(-c2ccccc2OCc2ccc(F)cc2)cc1)C(=O)c1c[nH]c2ccccc12`, in that order: 4.9 µM, 1900 nM and 13 µM.
For `O=C(NNC(=O)c1ccc(-c2ccccc2COc2cccc(C(F)(F)F)c2)cc1)C(=O)c1c[nH]c2ccccc12` the same measures were 0.81 µM, 620 nM and 5.2 µM.
For `O=C(NNC(=O)c1ccc(-c2cccc(COc3cccc(C(F)(F)F)c3)c2)cc1)C(=O)c1c[nH]c2ccccc12` the same measures were 0.99 µM, 720 nM and 7.6 µM.
For the molecule `Cc1cc(C(C)(C)C)ccc1OCc1cccc(-c2ccc(C(=O)NNC(=O)C(=O)c3c[nH]c4ccccc34)cc2)c1`, the IC50 in test [1] turned out to be 0.67 µM; in test [3] it was 520 nM; in test [2], 4.1 µM. Besides, the values for the growth, % of control at 10 µM in test [4], in test [5] and in test [6] were -7.7%, 7.38% and -9.59%, respectively.
`COCCc1ccc(OCc2cccc(-c3ccc(C(=O)NNC(=O)C(=O)c4c[nH]c5ccccc45)cc3)c2)cc1`: the figures for the IC50 in test [1], in test [3] and in test [2] were 0.68 µM, 380 nM and 8.8 µM, respectively.
For `CS(=O)(=O)NCc1cccc(-c2ccc(C(=O)NNC(=O)C(=O)c3c[nH]c4ccccc34)cc2)c1`, in that order: 3.3 µM, 2800 nM and 27 µM.
On to `Cc1ccc(CNC(=O)C(=O)c2c[nH]c3ccccc23)cc1`, for which the IC50 in test [1] is 63 µM; in test [2] it was > 100 µM.
For `O=C(NCc1cccc(Cl)c1)C(=O)c1c[nH]c2ccccc12` the same measures were > 100 µM and > 100 µM.
For `O=C(NCCc1ccc(Cl)cc1)C(=O)c1c[nH]c2ccccc12`, the IC50 in test [1] and in test [2] was > 100 µM each time.
For `COc1ccc(CCNC(=O)C(=O)c2c[nH]c3ccccc23)cc1OC`, the IC50 in test [1] and in test [2] was > 100 µM throughout.
On to `O=C(NNc1ccccc1)C(=O)c1c[nH]c2ccccc12`, for which the IC50 in test [1] and in test [2] was > 100 µM throughout.
For `O=C(NCc1ccc(Cl)cc1)C(=O)c1c[nH]c2ccccc12`, the IC50 in test [1] and in test [2] was > 100 µM each time.
For the molecule `O=C(NCc1ccccc1)C(=O)c1c[nH]c2ccccc12`, the IC50 in test [1] and in test [2] was > 100 µM in each case.
